In ChEMBL document CHEMBL1124917 (1990) one finds AWC and T/C data, which are given here for six molecules.

Common to all, as to format: functional, Mus musculus
A short description of assay [1]: Average weight change of mice was determined on day 6 after intraperitoneal injection on day 1 at a dose of 256 mg/kg following intraperitoneal implant of P388 leukemia cells in CDF1 mice. The gist of the method: (§1)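 Female CDF₁ mice (16–20 g), six per dose, implanted ip with 10⁶ P388 cells kept as ascites in DBA/2 mice. Single ip dose of freshly prepared aqueous solution 1 day post-implant. Body weight change averaged per dose group, read on day 6, in grams.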

Assay [2] has as its system P388. Nature of the assay: Antitumor activity was determined after intraperitoneal injection on day 1 at a dose of 256 mg/kg following intraperitoneal implant of P388 leukemia cells in CDF1 mice. Put shortly:
(§2)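 P388 leukemia carried as ascites in DBA/2 mice; 10⁶ cells implanted ip into female CDF₁ mice (16–20 g), six per dose, 10 as untreated leukemia controls. Single ip dose of freshly prepared aqueous solution 1 day after implant. Daily observation for 30 days; activity taken as median survival time, treated vs untreated groups (% T/C).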

The test system of assay [3] is P388. Briefly: Average weight change of mice was determined on day 6 after intraperitoneal injection on day 1 at a dose of 100 mg/kg following intraperitoneal implant of P388 leukemia cells in CDF1 mice. Put shortly:
as §1

Assay [4] relates to P388. Nature of the assay: Average weight change of mice was determined on day 6 after intraperitoneal injection on day 1 at a dose of 200 mg/kg following intraperitoneal implant of P388 leukemia cells in CDF1 mice. Put shortly: as §1
Assay [5] concerns P388. Briefly: Antitumor activity was determined after intraperitoneal injection on day 1 at a dose of 100 mg/kg following intraperitoneal implant of P388 leukemia cells in CDF1 mice. Put shortly:
as §2

The subject of assay [6] is P388. Nature of the assay: Antitumor activity was determined after intraperitoneal injection on day 1 at a dose of 200 mg/kg following intraperitoneal implant of P388 leukemia cells in CDF1 mice. The gist of the method: as §2
The subject of assay [7] is P388. Nature of the assay: Antitumor activity was determined after intraperitoneal injection on day 1 at a dose of 64 mg/kg following intraperitoneal implant of P388 leukemia cells in CDF1 mice. The gist of the method:
as §2

For assay [8], the system named is P388. Nature of the assay: Antitumor activity which was determined after intraperitoneal injection on day 1 at a dose of 32 mg/kg following intraperitoneal implant of P388 leukemia cells in CDF1 mice. Put shortly: as §2
Assay [9] relates to P388. Nature of the assay: Average weight change of mice was determined on day 6 after intraperitoneal injection on day 1 at a dose of 32 mg/kg following intraperitoneal implant of P388 leukemia cells in CDF1 mice. Put shortly: as §1
The test system of assay [10] is P388. Nature of the assay: Antitumor activity was determined after intraperitoneal injection on day 1 at a dose of 128 mg/kg following intraperitoneal implant of P388 leukemia cells in CDF1 mice. The gist of the method: as §2
Assay [11] relates to P388. Nature of the assay: Average weight change of mice was determined on day 6 after intraperitoneal injection on day 1 at a dose of 64 mg/kg following intraperitoneal implant of P388 leukemia cells in CDF1 mice. Put shortly:
as §1

In assay [12] the test system is P388. Nature of the assay: Average weight change of mice was determined on day 6 after intraperitoneal injection on day 1 at a dose of 128 mg/kg following intraperitoneal implant of P388 leukemia cells in CDF1 mice. The gist of the method:
as §1

The subject of assay [13] is P388. Briefly: Average weight change of mice was determined on day 6 after intraperitoneal injection on day 1 at a dose of 400 mg/kg following intraperitoneal implant of P388 leukemia cells in CDF1 mice. The gist of the method:
as §1

Assay [14] relates to P388. Nature of the assay: Average weight change of mice was determined on day 6 after intraperitoneal injection on day 1 at a dose of 50 mg/kg following intraperitoneal implant of P388 leukemia cells in CDF1 mice. Put shortly:
as §1

For assay [15], the system named is P388. Nature of the assay: Antitumor activity was determined after intraperitoneal injection on day 1 at a dose of 400 mg/kg following intraperitoneal implant of P388 leukemia cells in CDF1 mice. The gist of the method: as §2
For assay [16], the system named is P388. Nature of the assay: Antitumor activity was determined after intraperitoneal injection on day 1 at a dose of 50 mg/kg following intraperitoneal implant of P388 leukemia cells in CDF1 mice. Put shortly: as §2

`CC(=O)O[C@H]1C[C@H](n2cc(C)c(=O)[nH]c2=O)O[C@@H]1COC(=O)NP(=O)(N1CC1(C)C)N1CC1(C)C` (stereo not given in full) came in with an AWC in [1] of -1.3 g. Further, in [2], the T/C was 113%.
In assay [1], `CC(=O)OC[C@H]1O[C@@H](n2cc(C)c(=O)[nH]c2=O)C[C@@H]1OC(=O)NP(=O)(N1CC1(C)C)N1CC1(C)C` (stereo not given in full) gave an AWC of -0.5 g. Also, the T/C in assay [2] is on record as 125%.
As to `CCOP(=O)(N1CC1(C)C)N1CC1(C)C` (stereo not given), the AWC in assay [3] is -2.6 g; in [4] it was -5.2 g. The T/C in [5] was 289%; in [6], 433%.
For `Cc1cn(C2CC(O)C(CNP(=O)(N3CC3(C)C)N3CC3(C)C)O2)c(=O)[nH]c1=O` (stereo not given), the AWC in [1] is given as -0.7 g; in assay [9], -0.7 g; in [11], -0.4 g; in assay [12], -0.8 g. Further, the T/C in assay [7] was found to be 150%; in assay [8], 131%; in assay [2] it was 156%; in assay [10], 150%.
Take `CCOC(=O)NP(=O)(N1CC1(C)C)N1CC1(C)C` (stereo not given) [METUREDEPA]: the AWC in assay [3] was -0.4 g; in assay [4], -0.2 g; in assay [13] it was -1.3 g; in assay [14], -0.7 g. For the same molecule, the T/C in assay [15] was 244%; in [5] it was 181%; in assay [16], 163%; in [6], 231%.
Turning to `CC1(C)CN1P(=O)(Nc1ccccc1)N1CC1(C)C` (stereo not given) [PHOSPHINIC ANILIDE DERIVATE], the figures for the AWC in assay [1], in [11] and in [12] were -0.8 g, -1.3 g and -0.7 g, respectively. In addition, the T/C in [7] was 144%; in assay [2], 169%; in [10] it was 138%.

Broadly, the T/C is the ratio of treated to control.
